Activity calls are given as the source filed them. The rule behind the calls is not given here.
Columns and labels:
[1] = molecular target: T1, Broad substrate specificity ATP-binding cassette transporter ABCG2 (Homo sapiens, UniProt Q9UNQ0); assay: Inhibition of recombinant human GFP-fused ABCG2 expressed in MDCK2 cells assessed as reduction in Hoechst 33342 efflux preincubated for 30 mins followed by Hoechst 33342 addition measured immediately at 60 sec time interval for 120 mins by fluorescence assay; format: cell-based
T1 sequence (Q9UNQ0 whole entry): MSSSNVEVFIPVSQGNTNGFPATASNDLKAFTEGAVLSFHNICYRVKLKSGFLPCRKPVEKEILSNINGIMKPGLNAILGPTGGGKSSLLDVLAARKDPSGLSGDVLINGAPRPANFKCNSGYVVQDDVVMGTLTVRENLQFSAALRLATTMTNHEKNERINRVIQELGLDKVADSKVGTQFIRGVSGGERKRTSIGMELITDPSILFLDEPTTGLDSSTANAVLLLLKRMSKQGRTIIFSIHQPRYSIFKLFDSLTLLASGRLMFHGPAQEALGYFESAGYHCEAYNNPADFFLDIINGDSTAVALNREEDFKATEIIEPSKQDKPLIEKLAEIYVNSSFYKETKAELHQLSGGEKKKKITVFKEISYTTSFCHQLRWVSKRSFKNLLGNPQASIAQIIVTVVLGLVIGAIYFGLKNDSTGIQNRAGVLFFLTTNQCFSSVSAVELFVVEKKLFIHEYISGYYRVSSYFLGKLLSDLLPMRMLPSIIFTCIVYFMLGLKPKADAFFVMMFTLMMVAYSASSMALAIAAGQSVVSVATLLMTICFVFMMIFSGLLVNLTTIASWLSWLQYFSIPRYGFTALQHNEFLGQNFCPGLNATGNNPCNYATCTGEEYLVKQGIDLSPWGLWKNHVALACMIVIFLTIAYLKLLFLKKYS
How it was run: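 Hoechst 33342 accumulation assay: the dye is an ABCG2 substrate whose fluorescence rises when bound to DNA or embedded in membrane. Intracellular accumulation serves as the read-out of transporter inhibition.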

[2] = molecular target: T2, ABCG2 (Homo sapiens, UniProt Q9UNQ0); assay: Inhibition of recombinant human GFP-fused ABCG2 expressed in MDCK2 cells assessed as reduction in Hoechst 33342 efflux at […] preincubated for 30 mins followed by Hoechst 33342 addition measured immediately at 60 sec time interval for 120 mins by fluorescence assay relative to Ko143; format: cell-based; conditions: MDCK2 cells expressing recombinant GFP-fused human ABCG2, probe Hoechst 33342, read-out: Imax
T2 sequence (Q9UNQ0 whole entry): T1 sequence (Q9UNQ0 whole entry)

[3] = molecular target: ABCC1 (Homo sapiens, UniProt P33527); assay: Inhibition of ABCC1 in human H69AR cells assessed as reduction in calcein AM levels at 10 uM preincubated for 30 mins followed by calcein AM addition measured immediately at 60 sec time interval for 60 mins by fluorescence assay relative to Cyclosporine A; format: cell-based; conditions: probe calcein AM
Chain of ABCC1 (P33527 whole entry): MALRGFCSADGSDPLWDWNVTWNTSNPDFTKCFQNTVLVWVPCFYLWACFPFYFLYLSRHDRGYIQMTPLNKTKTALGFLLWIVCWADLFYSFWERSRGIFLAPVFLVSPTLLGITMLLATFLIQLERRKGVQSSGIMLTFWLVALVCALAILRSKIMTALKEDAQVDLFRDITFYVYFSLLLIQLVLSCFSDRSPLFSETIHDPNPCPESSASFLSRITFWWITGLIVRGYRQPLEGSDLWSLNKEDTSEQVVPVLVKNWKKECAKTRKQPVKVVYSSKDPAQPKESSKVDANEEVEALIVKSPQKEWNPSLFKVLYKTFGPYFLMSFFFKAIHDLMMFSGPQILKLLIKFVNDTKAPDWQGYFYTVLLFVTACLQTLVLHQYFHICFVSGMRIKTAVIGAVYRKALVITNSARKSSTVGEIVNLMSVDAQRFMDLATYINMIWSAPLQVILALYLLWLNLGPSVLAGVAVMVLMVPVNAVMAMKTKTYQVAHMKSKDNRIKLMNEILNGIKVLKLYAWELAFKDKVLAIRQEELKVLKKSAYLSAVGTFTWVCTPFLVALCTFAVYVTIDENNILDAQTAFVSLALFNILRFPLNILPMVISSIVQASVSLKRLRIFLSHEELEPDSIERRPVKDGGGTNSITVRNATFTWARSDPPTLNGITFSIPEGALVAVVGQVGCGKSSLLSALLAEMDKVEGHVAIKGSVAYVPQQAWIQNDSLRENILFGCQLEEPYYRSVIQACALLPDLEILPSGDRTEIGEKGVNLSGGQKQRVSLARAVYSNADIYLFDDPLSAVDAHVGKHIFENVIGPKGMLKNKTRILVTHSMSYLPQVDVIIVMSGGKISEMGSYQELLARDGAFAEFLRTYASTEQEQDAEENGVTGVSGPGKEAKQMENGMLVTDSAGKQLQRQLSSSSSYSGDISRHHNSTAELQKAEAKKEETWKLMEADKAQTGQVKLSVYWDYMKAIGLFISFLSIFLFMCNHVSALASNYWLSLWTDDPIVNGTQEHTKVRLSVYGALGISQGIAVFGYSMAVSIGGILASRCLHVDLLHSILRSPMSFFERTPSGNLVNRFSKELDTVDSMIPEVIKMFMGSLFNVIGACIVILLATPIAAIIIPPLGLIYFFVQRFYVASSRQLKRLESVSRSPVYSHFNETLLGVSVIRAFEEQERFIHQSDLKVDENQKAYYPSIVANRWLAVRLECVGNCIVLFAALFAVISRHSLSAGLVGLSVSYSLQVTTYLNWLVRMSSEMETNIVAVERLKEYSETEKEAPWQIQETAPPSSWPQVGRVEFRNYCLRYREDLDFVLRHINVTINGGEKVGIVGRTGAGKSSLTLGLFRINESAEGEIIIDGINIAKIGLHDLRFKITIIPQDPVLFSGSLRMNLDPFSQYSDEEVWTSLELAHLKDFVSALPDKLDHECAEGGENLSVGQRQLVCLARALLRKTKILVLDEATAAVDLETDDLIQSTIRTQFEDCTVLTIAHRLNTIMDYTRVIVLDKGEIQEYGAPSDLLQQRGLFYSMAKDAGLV
How it was run: (§1)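 Calcein AM assay in A2780adr cells (ABCB1 overexpressing) and H69AR cells (ABCC1 overexpressing). Compounds were screened at 10 µM, with inhibition relative to cyclosporine A as the total-inhibition control.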

[4] = Cytotoxicity against ABCG2 over-expressing MDCK2 cells assessed as cell growth inhibition after 72 hrs by MTT assay; format: ADME, cell-based, Canis lupus familiaris, MDCK-II; conditions: dog
[5] = Cytotoxicity against MDCK2 cells assessed as cell growth inhibition after 72 hrs by MTT assay; format: cell-based, Canis lupus familiaris, MDCK-II; conditions: dog
[6] = Therapeutic index, ratio of GI50 for ABCG2 over-expressing MDCK2 cells to IC50 for recombinant human GFP-fused ABCG2 expressed in MDCK2 cells; format: cell-based
[7] = molecular target: T1, Broad substrate specificity ATP-binding cassette transporter ABCG2; assay: Inhibition of human GFP-fused ABCG2 expressed in MDCK2 cells assessed as potentiation of SN-38 induced cytotoxicity by measuring cell viability at 1 uM after 72 hrs by MTT assay; format: cell-based
How it was run: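 Reversal MTT assay in ABCG2-overexpressing MDCK II cells: SN-38 dilutions were combined with different modulator concentrations. Parental MDCK II cells defined total inhibition, and overexpressing cells without modulator defined no inhibition. GI50 values were plotted against log modulator concentration to derive IC50.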

[8] = molecular target: T1, Broad substrate specificity ATP-binding cassette transporter ABCG2; assay: Activation of ABCG2 (unknown origin) ATPase activity expressed in baculovirus infected high five cell membranes by ascorbic acid/ammonia molybdate reaction-based colorimetric analysis; conditions: read-out: EC50
How it was run: (§2)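 Colorimetric ATPase assay of ABCG2 membranes; activity expressed relative to control. Where data were biphasic, a combined increasing plus decreasing logistic equation with the Hill coefficient fixed at one was fitted, giving an activating and an inactivating K.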

[9] = molecular target: T2, ABCG2; assay: Activation of ABCG2 (unknown origin) ATPase activity expressed in baculovirus infected high five cell membranes assessed as protein Vmax by ascorbic acid/ammonia molybdate reaction-based colorimetric analysis relative to basal control; conditions: read-out: Vmax; how it was run: as §2
[10] = tested on: MDCK-II; assay: Cytotoxicity against ABCG2 over-expressing MDCK2 cells assessed as effect on cell proliferation at low concentration after 72 hrs in absence of DMSO and presence of 1% methanol by MTT assay; format: ADME, cell-based, Canis lupus familiaris; conditions: dog
How it was run: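 Modified MTT viability assay in ABCG2-overexpressing MDCK II cells, run without DMSO and with a constant 1% methanol.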

[11] = tested on: MDCK-II; assay: Potentiation of SN-38 induced cytotoxicity against MDCK2 cells at 0.01 to 5 uM after 72 hrs by MTT assay; format: functional, cell-based; conditions: Canis lupus familiaris
How it was run: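 Parental MDCK II cells were given SN-38 dilutions combined with different modulator concentrations, with viability read by MTT.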

[12] = molecular target: T1, Broad substrate specificity ATP-binding cassette transporter ABCG2; assay: Ratio of IC50 for inhibition of human GFP-fused ABCG2 expressed in MDCK2 cells to EC50 for inhibition of human GFP-fused ABCG2 expressed in MDCK2 cells assessed as potentiation of SN-38 induced cytotoxicity by measuring cell viability; format: cell-based
[13] = molecular target: T1, Broad substrate specificity ATP-binding cassette transporter ABCG2; assay: Non-competitive inhibition of recombinant human GFP-fused ABCG2 expressed in MDCK2 cells up to 100 nM preincubated for 30 mins followed by varying levels of Hoechst 33342 addition measured immediately at 60 sec time interval for 120 mins by Lineweaver-Burk plot analysis; format: cell-based; conditions: 2 h
How it was run: (§3)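 Kinetics were run with Hoechst 33342 as the fluorescent ABCG2 substrate at varying levels, combined with several modulator concentrations. Data were analysed by double-reciprocal Lineweaver-Burk, half-reciprocal Hanes-Woolf and Cornish-Bowden direct linear plots. Changes in Vmax and KM with modulator concentration defined the mode: competitive, non-competitive or mixed type.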

[14] = molecular target: T1, Broad substrate specificity ATP-binding cassette transporter ABCG2; assay: Non-competitive inhibition of recombinant human GFP-fused ABCG2 expressed in MDCK2 cells up to 100 nM preincubated for 30 mins followed by varying levels of Hoechst 33342 addition measured immediately at 60 sec time interval for 120 mins by Hanes-Woolf plot analysis; format: cell-based; conditions: 2 h; how it was run: as §3
[15] = molecular target: T1, Broad substrate specificity ATP-binding cassette transporter ABCG2; assay: Non-competitive inhibition of recombinant human GFP-fused ABCG2 expressed in MDCK2 cells up to 100 nM preincubated for 30 mins followed by varying levels of Hoechst 33342 addition measured immediately at 60 sec time interval for 120 mins by Cornish-Bowden plot analysis; format: cell-based; conditions: 2 h; how it was run: as §3
[16] = molecular target: ATP-dependent translocase ABCB1 (Homo sapiens, UniProt P08183); assay: Inhibition of ABCB1 in human A2780adr cells assessed as reduction in calcein AM levels preincubated for 30 mins followed by calcein AM addition measured immediately at 60 sec time interval for 60 mins by fluorescence assay; format: cell-based; how it was run: as §1
Chain of ATP-dependent translocase ABCB1 (P08183 whole entry): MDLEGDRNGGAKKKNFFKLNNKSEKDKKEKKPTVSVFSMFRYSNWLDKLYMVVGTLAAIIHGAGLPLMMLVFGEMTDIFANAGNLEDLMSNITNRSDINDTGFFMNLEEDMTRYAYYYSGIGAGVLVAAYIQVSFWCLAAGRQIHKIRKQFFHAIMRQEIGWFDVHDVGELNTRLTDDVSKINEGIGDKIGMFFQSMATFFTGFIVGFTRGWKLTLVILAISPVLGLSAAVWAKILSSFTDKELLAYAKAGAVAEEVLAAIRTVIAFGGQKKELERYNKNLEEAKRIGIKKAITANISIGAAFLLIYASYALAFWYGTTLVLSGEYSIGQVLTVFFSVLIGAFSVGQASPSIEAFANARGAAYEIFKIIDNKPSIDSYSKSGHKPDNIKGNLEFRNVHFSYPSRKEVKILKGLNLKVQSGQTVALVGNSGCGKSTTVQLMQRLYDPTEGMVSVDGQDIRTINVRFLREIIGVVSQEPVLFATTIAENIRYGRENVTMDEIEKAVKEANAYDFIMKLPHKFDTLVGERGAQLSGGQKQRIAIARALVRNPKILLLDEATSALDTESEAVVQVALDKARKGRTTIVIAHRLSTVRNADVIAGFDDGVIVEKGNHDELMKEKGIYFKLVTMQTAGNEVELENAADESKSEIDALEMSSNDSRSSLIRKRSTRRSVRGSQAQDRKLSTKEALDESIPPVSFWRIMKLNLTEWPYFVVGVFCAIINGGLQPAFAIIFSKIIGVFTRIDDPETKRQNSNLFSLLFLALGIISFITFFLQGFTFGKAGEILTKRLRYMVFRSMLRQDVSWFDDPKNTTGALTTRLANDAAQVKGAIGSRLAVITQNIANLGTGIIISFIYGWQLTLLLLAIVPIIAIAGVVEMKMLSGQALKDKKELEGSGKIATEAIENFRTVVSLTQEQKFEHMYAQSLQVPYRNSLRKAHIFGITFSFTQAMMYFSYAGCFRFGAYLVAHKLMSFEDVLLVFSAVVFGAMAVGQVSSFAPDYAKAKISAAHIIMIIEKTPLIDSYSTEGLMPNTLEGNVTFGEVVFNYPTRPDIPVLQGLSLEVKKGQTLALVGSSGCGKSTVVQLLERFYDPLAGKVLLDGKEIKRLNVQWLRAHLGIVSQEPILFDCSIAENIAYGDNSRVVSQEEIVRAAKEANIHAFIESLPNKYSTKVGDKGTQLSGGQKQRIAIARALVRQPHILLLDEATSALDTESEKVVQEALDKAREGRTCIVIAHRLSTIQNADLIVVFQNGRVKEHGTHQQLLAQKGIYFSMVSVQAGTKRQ

[17] = molecular target: ABCB1 (Homo sapiens, UniProt P08183); assay: Inhibition of ABCB1 in human A2780adr cells assessed as reduction in calcein AM levels at 10 uM preincubated for 30 mins followed by calcein AM addition measured immediately at 60 sec time interval for 60 mins by fluorescence assay relative to Cyclosporine A; format: cell-based; conditions: probe calcein AM; how it was run: as §1
Chain of ABCB1 (P08183 whole entry, the tested form may be a part): as the sequence (P08183 whole entry) above

[18] = molecular target: T1, Broad substrate specificity ATP-binding cassette transporter ABCG2; assay: Competitive inhibition of recombinant human GFP-fused ABCG2 expressed in MDCK2 cells up to 5620 nM preincubated for 30 mins followed by varying levels of Hoechst 33342 addition measured immediately at 60 sec time interval for 120 mins by Lineweaver-Burk plot analysis; format: cell-based; conditions: 2 h; how it was run: as §3
[19] = molecular target: T1, Broad substrate specificity ATP-binding cassette transporter ABCG2; assay: Competitive inhibition of recombinant human GFP-fused ABCG2 expressed in MDCK2 cells up to 5620 nM preincubated for 30 mins followed by varying levels of Hoechst 33342 addition measured immediately at 60 sec time interval for 120 mins by Hanes-Woolf plot analysis; format: cell-based; conditions: 2 h; how it was run: as §3
[20] = molecular target: T1, Broad substrate specificity ATP-binding cassette transporter ABCG2; assay: Competitive inhibition of recombinant human GFP-fused ABCG2 expressed in MDCK2 cells up to 1000 nM preincubated for 30 mins followed by varying levels of Hoechst 33342 addition measured immediately at 60 sec time interval for 120 mins by Cornish-Bowden plot analysis; format: cell-based; conditions: 2 h; how it was run: as §3
[21] = molecular target: T1, Broad substrate specificity ATP-binding cassette transporter ABCG2; assay: Inhibition of ABCG2 (unknown origin) ATPase activity expressed in baculovirus infected high five cell membranes by ascorbic acid/ammonia molybdate reaction-based colorimetric analysis; how it was run: as §2
[22] = molecular target: T1, Broad substrate specificity ATP-binding cassette transporter ABCG2; assay: Mixed type inhibition of recombinant human GFP-fused ABCG2 expressed in MDCK2 cells preincubated for 30 mins followed by varying levels of Hoechst 33342 addition measured immediately at 60 sec time interval for 120 mins by Cornish-Bowden plot analysis; format: cell-based; conditions: 2 h; how it was run: as §3
[23] = molecular target: T2, ABCG2; assay: Activation of ABCG2 (unknown origin) ATPase activity expressed in baculovirus infected high five cell membranes assessed as protein Vmax at 0.5 uM by ascorbic acid/ammonia molybdate reaction-based colorimetric analysis relative to basal control; conditions: read-out: Vmax; how it was run: as §2
[24] = molecular target: T2, ABCG2; assay: Activation of ABCG2 (unknown origin) ATPase activity expressed in baculovirus infected high five cell membranes assessed as protein Vmax at 35 uM by ascorbic acid/ammonia molybdate reaction-based colorimetric analysis relative to basal control; conditions: read-out: Vmax; how it was run: as §2

| SMILES | IC50 [1] | Emax at 2 h [2] | EC50 [8] | Emax [9] | GI50 at 72 h [4] | GI50 at 72 h [5] | TI [6] | inhibition (INH) [7] | Activity [10] | Activity [11] | also measured |
| --- | --- | --- | --- | --- | --- | --- | --- | --- | --- | --- | --- |
| COc1cccc(Nc2nc(-c3ccncc3)nc3ccccc23)c1 | 0.558 µM | 80 to 110% | 0.042 µM | 132% |  |  |  |  |  |  | IC50 [16]: 5.43 µM; inhibition at 1 h, 10 µM [17]: > 25%; inhibition (INH) [18]: Active; inhibition (INH) [19]: Active; inhibition (INH) [20]: Active |
| FC(F)(F)c1cccc(Nc2nc(-c3ccncc3)nc3ccccc23)c1 | 0.216 µM | 80 to 110% |  |  | 12.6 µM | 12.3 µM | 58.3 |  |  |  | Ki [21]: 28 µM; inhibition (INH) [22]: Active; Emax at 0.5 µM [23]: 155%; Emax at 35 µM [24]: 25% |
| N#Cc1cccc(Nc2nc(-c3cccnc3)nc3ccccc23)c1 | 0.108 µM | 80 to 110% | 0.35 µM | 151% | 75.3 µM | 90.7 µM | 697 | Active | Non-Toxic | inactive |  |

Second part, led by results:

| IC50 [1] | Emax at 2 h [2] | EC50 [8] | Emax [9] | SMILES | GI50 at 72 h [4] | GI50 at 72 h [5] | TI [6] | inhibition (INH) [7] | Activity [10] | Activity [11] | also measured |
| --- | --- | --- | --- | --- | --- | --- | --- | --- | --- | --- | --- |
| 0.0988 µM | 80 to 110% | 1.8 µM | 154% | Cc1cc(Nc2ccc(O)c([N+](=O)[O-])c2)nc(-c2ccccc2)n1 | 49 µM | 57.5 µM | 496 | Active | Non-Toxic | inactive | inhibition at 1 h, 10 µM [3]: 25% |
| 0.0641 µM | 80 to 110% | 0.009 µM | 164% | O=[N+]([O-])c1ccc(Nc2nc(-c3cccnc3)nc3ccccc23)cc1 | 73.3 µM | 74.1 µM |  | Active | Non-Toxic | inactive | Ratio IC50/EC50 [12]: 3; inhibition (INH) [13]: Active; inhibition (INH) [14]: Active; inhibition (INH) [15]: Active |
| 0.742 µM | 80 to 110% | 0.07 µM | 137% | COc1ccc(Nc2nc(-c3ccncc3)nc3ccccc23)cc1 |  |  |  |  |  |  | inhibition at 1 h, 10 µM [3]: 25% |
| 0.488 µM | 80 to 110% |  | 152% | FC(F)(F)c1ccc(Nc2nc(-c3ccncc3)nc3ccccc23)cc1 | 117 µM | 166 µM | 240 |  |  |  | Ki [21]: 27 µM |

From ChEMBL document CHEMBL4014315 (J Med Chem, 2017)
